PHOSPHO1 block = inhibitors of human PHOSPHO1 phosphatase. Q8TCT1. recombinant PHOSPHO1, absorbance phosphatase assay. inhibition, % at 13.3 µM. hit rate 1.1% among 290,000. AID 1565; in the data active = inhibition above about 60%
Target sequence (Q8TCT1 whole entry, looked up): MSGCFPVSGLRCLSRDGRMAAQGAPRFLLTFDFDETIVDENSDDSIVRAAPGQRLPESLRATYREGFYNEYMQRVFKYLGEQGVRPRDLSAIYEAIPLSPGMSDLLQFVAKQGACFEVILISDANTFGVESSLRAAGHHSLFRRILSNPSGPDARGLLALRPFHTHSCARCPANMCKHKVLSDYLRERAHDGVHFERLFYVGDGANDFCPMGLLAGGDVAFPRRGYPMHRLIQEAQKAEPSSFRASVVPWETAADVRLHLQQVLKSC
ALR H2O2 inh = blocks human ALR sulfhydryl oxidase activity; hit rate 3.8% among 290,000; P55789; AID 485317; purified ALR, DTT oxidation, H2O2 HRP-luminol luminescence; inhibition, % (concentration not given with the values);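 active = mean replicate inhibition above about 79%, with every replicate also reaching it, limit read from the data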
HCV core dimer = blocks dimerization of HCV core protein. TR-FRET GST/Flag-core106 dimerization, 1536-well. inhibition, % at 5 µM. hit rate 0.33% among 300,000. AID 1899;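 active = inhibition above the mean of all tested compounds plus 3 SD, set per screening campaign, cut at about 45% in these data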
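Assay system: GST-tagged and Flag-tagged HCV core protein residues 1-106 / Times: compound-protein-antibody incubation 4 h at 22.5 °C / Signal: time-resolved FRET, ex 340 nm, em 617 and 671 nm / Evaluation: % inhibition based on acceptor/donor emission ratio / Benchmarks: wells lacking GST-core106 and wells with excess unlabelled core106 / Repeats: singlicate, one well per compound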
AI-2 QS mod = modulators of Vibrio harveyi AI-2 quorum sensing system; Vibrio harveyi JMH597 AI-2 luminescence/OD600 ratio, 9 h; stronger effect = lower value; strain lacks LuxN and CqsS sensors; 0 = neutral-control median; activity change, % at 7.5 µM; hit rate 0.4% among 300,000; in the data active = activity change below about -75%, passing the limit was not always enough;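 note: luminescence divided by OD600 gain over 9 h not by final OD600 alone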
HSF-1 act = increases HSF-1 driven luciferase reporter signal | AID 504408 | activation, % at 9 µM | NIH3T3-HGL HSF-1 luciferase reporter, MG132, 8 h; 100% = twice DMSO control signal | hit rate 1.7% among 300,000;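 active = mean replicate activation of at least 50% with a set share of replicates each reaching 50%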;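 note: 0% = median of the neutral control wells and 100% = twice that signal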
HSF1 inh = HSF1 inhibition; NIH3T3-HGL HSE-luciferase, MG132-induced, luminescence 8 h; stronger effect = lower value; activity change, negative = inhibition, % at 7.5 µM (by protocol); hit rate 0.77% among 300,000; AID 2098;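 active = more than half of replicate wells show activity change below -50%, luminescence cut by over half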;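 note: luciferase reports HSF-1 transcriptional activity via heat shock element; 0% = median of DMSO wells and -100% = zero luminescence signal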
* hit, by the source's call; x = no result shown. Rows were chosen to be rich in hits. Some 6.8% of all compounds tested hit in one or more screens of this group.

SMILES | PHOSPHO1 block | ALR H2O2 inh | HCV core dimer | AI-2 QS mod | HSF-1 act | HSF1 inh
Cc1nnc(SCC2=C(C(=O)O)N3C(=O)C(NC(=O)c4cccc(F)c4F)C3SC2)s1 (stereo not drawn) | -10 | x | 1 | 22 | 63* | 24
COc1ccccc1-c1nnc(SCC(=O)NC2CCS(=O)(=O)C2)n1CCc1ccccc1 (stereo not drawn) | 0 | -1 | -2 | 7 | 8 | 2
O=C(NNC(=O)c1ccc([N+](=O)[O-])cc1C(=O)O)c1ccncc1 | 31 | x | 0 | -1 | -19 | -8
COc1cc(OC)cc(-c2n[nH]c(=S)n2-c2cc(OC)ccc2OC)c1 | 82* | 49 | -4 | 1 | 13 | 3
O=C(c1ccco1)N1CCN(C(=O)c2ccccc2OCc2ccccc2)CC1 | x | -4 | x | x | x | x
COCCNC(=O)CN(Cc1ccccc1)C(=O)CCC(=O)Nc1nccs1 | 12 | -3 | 9 | 40 | 2 | -13
Cc1cc(C)c(NC(=O)CN(C)CC(=O)Nc2cccc(S(=O)(=O)N(C)c3ccccc3)c2)c(C)c1 | x | 4 | x | x | x | x
CCOC(=O)C1CCN(C(=S)Nc2ccccc2)CC1 | 5 | -3 | 7 | 21 | x | x
CNC(=S)N/N=C/c1ccccc1Cl | -11 | x | -16 | 5 | -8 | -3
CN(CC1CCOCC1)C(=O)CC1C(=O)NCCN1Cc1cccc(Oc2ccccc2)c1 (stereo not drawn) | 11 | -5 | 2 | -1 | 17 | 0
O=C(Nc1ccccn1)C1CCCN(c2ncnc3c2nc2n3CCCCC2)C1 (stereo not drawn) | 32 | 3 | -2 | -50 | -19 | -16
Cc1c(C)c(C)c(C(=O)CCc2cccc(NC(=O)CCC(=O)O)c2)c(C)c1C | 40 | 95* | 4 | 8 | 1 | -1
CCOC(=O)c1ccc(NC(=O)CSc2nc3c(c(=O)n2-c2ccccc2OC)SCC3)cc1 | 40 | 99* | 24 | 28 | -21 | 0
COc1cc(NC(=O)COC(=O)/C=C/c2ccc(O)c(OC)c2)cc(OC)c1 | 6 | -4 | -2 | 29 | x | x
N=c1sccn1CC(=O)Nc1cccc(Oc2ccccc2)c1 | 38 | 6 | -6 | -6 | -40 | -23
Cc1cc(C)c(S(=O)(=O)/N=C2\C=C(NS(=O)(=O)c3ccccc3)C(=O)c3ccccc32)c(C)c1 | -91 | -32 | 2 | 26 | 30 | 11
COc1ccc(N2C(=O)C3CCCN3C2=S)cc1 (stereo not drawn) | 11 | -2 | 1 | 22 | -3 | -4
CCN1C(=O)c2ccc(C(=O)NCc3ccco3)cc2C1=O | 21 | -21 | 3 | 8 | -18 | -2
O=c1[nH]c(CSc2ccccn2)nc2c1cnn2-c1ccccc1 | 2 | -5 | -1 | 31 | 57* | 27
O=C(O)c1ccc2c(=O)n3c(nc2c1)/C(=C/c1ccccc1Br)CC3 | 32 | 21 | 3 | 18 | -6 | -5
COc1ccc(C(=O)OCC(=O)N(C)C2CCS(=O)(=O)C2)cc1Br (stereo not drawn) | x | 0 | x | x | x | x
Cc1ccc(NC2=C(Cl)C(=O)OC2OC(=O)c2ccco2)cc1C (stereo not drawn) | -9 | 91* | 0 | 43 | 18 | 13
O=C1CN(C(=O)c2ccc3nc(Cc4cccc(Cl)c4)oc3c2)CCN1 | 18 | -4 | -3 | 46 | 16 | 2
CCCOC1CCCN(C(=O)CCc2nnc(Cc3cccc(C)c3)o2)C1 (stereo not drawn) | -42 | -1 | 2 | 14 | 63* | 30
CCc1cccc(NC(=O)CCCSc2nc3ccccc3[nH]2)c1 | 14 | 4 | 4 | 44 | 2 | -4
C/C=C1\COC(C(=O)NCc2ccncc2)(C(F)(F)F)C=C1C=C1CCCCC1 (stereo not drawn) | x | 24 | -5 | 29 | 63* | 31
CCN=C1SC(C(=O)Nc2ccccc2)CC(=O)N1CC (stereo not drawn) | 6 | -14 | 3 | 13 | 12 | 3
CN(Cc1ccc(N(C)C)cc1)C(=O)c1cc2ccccc2o1 | 35 | 76* | -14 | 1 | 22 | 10
